Assay outcomes as filed in PubChem.
GASC1 inh = inhibitors of GASC-1 (KDM4C) histone demethylase, primary screen, biochemical, single concentration HTS | inhibition, % at 12.5 µM | AID 720574, 2013 | 96,000 tested, 0.15% active | GST-KDM4C 2-372, H3K9me3 peptide, LANCE TR-FRET;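 active means mean replicate inhibition above about 25%, with at least 55% of replicates also reaching it, limit read from the data, passing the limit was not always enough; inconclusive means only one of those two conditions met; inactive means neither condition met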
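Test system – GST-tagged GASC-1 (JMJD2C) catalytic fragment, aa 2-372 · Medium – HEPES buffer, pH 7.5, plus ascorbate · Reagent – H3K9me3 peptide with Fe(II)/2OG · Compound – one test concentration per compound · Timing – 30 min reaction, 60 min detection, RT · Technique – TR-FRET with Eu antibody and ULight streptavidin, EDTA stop · Read-out basis – inhibition from TR-FRET ratio decrease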
IDH1 R132H inh = inhibitors of IDH1 R132H reductase, primary screen, biochemical, plate reader, single point; Isocitrate dehydrogenase [NADP] cytoplasmic (Homo sapiens), O75874; diaphorase/resazurin fluorescence, 60 min; inhibition, % at 10 µM; 70,000 tested, 0.18% active; AID 624101, 2012; in the data active means inhibition above about 34%; inconclusive means no clear call, values can overlap the other calls; inactive means below about 11%;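 further: 0% = DMSO and 100% = no enzyme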
Target sequence (O75874 whole entry R132H): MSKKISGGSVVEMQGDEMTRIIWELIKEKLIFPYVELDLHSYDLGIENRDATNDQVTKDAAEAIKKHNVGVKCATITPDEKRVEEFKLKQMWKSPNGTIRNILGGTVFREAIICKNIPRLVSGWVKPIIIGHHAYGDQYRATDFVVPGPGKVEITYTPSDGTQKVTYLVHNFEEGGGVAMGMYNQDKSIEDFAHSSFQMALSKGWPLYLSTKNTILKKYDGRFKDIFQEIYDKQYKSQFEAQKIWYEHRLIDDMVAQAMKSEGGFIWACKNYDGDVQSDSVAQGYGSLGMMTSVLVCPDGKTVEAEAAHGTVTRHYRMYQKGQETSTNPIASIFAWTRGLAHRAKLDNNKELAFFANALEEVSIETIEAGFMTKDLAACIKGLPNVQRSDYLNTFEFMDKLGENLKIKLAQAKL
T cruzi growth = T. cruzi intracellular proliferation inhibitors, primary screen, cell-based, beta-gal Tulahuen parasites, NIH3T3 host, luminescence. inhibition, % at 8.34 µM. T. cruzi beta-gal in NIH3T3, GalScreen luminescence, 90 h. AID 624255, 2012. 77,000 tested, 5.9% active;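 active means mean inhibition above about 93%, with at least 55% of replicates each passing it, limit read from the data, passing the limit was not always enough; inconclusive means only one of those two conditions holds; inactive means neither condition holds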
Pf Dd2 growth = P. falciparum Dd2 growth inhibitors, primary screen, SYBR Green fluorescence, single dose replicates. activity change, % at 10 µM. 94,000 tested, 2.3% active. 72 h; hits give low values; in the data active means activity change below about -80%; inconclusive means no clear call, values can overlap the other calls
The depositor's hits bear a star; ? = inconclusive; . = not tested or not shown; ! = a repeat was not active. The list is not random: actives were taken first. Their share in the collection is about 5.9%.

SMILES | GASC1 inh | IDH1 R132H inh | T cruzi growth | Pf Dd2 growth
CN(C)CC(=O)N1C[C@@H]2N[C@H](C1)C2c1ccc(/C=C/c2ccccc2)cc1 (stereo not given in full) | -1 | . | . | -91*!
COc1ccc(NC(=O)CN(c2cc(Cl)c(Cl)cc2Cl)S(C)(=O)=O)cc1Cl | . | 1 | . | .
COC(=O)C(O)(c1c(C)nn(-c2ccccc2)c1N)C(F)(F)F (stereo not given) | . | 1 | . | .
COc1ccc(NC(=O)N(C)C[C@H]2OCCCC[C@H](C)Oc3ccc(NC(=O)c4ccccc4)cc3C(=O)N([C@@H](C)CO)C[C@H]2C)cc1 | -1 | 1 | . | -89*
C[C@H](CO)N1C[C@H](C)[C@@H](CN(C)Cc2ccccc2)Oc2ccc(NC(=O)Cc3cn(C)c4ccccc34)cc2CC1=O | -3 | 0 | 70 | -82*
O=C(CC1CC1)Nc1ccc2c(c1)[C@H]1C[C@H](CC(=O)N3CCCCC3)O[C@H](CO)[C@H]1O2 | -1 | -1 | 8 | 15
COc1ccc(C#Cc2ccc3c(c2)[C@H]2[C@H](CCN2C(=O)c2ccccn2)[C@H](CO)N3)cc1 | -2 | . | . | -88*
C[C@@H](C(=O)N(C)C[C@@H]1OCc2ccccc2-c2c(n(C)c3ccccc23)C(=O)N([C@@H](C)CO)C[C@@H]1C)c1ccccc1 | 2 | . | . | -86*
Cc1ccc(C)c(NC(=O)c2ccc(OCC(=O)Nc3ccc(Cl)c(Cl)c3)cc2)c1 | . | 0 | . | .
C[C@@H]1CN([C@H](C)CO)C(=O)c2c(c3ccccc3n2C)-c2ccccc2CO[C@@H]1CN(C)C(=O)[C@H](C)c1ccccc1 | 1 | . | . | -91*
COc1ccc(NC(=O)N(C)C[C@H]2OCCCC[C@H](C)Oc3ccc(NC(=O)Nc4ccc(C(F)(F)F)cc4)cc3C(=O)N([C@H](C)CO)C[C@@H]2C)cc1 | 0 | 1 | ? | -4
COc1cccc(NC(=O)CSc2nc3ccccc3c(=O)n2-c2ccc(Br)cc2)c1 | . | 1 | . | .
C[C@H](CO)N1C[C@H](C)[C@H](CN(C)C)Oc2cc(C#Cc3ccccn3)ccc2S1(=O)=O | 2 | 0 | . | 15
C[C@@H]1CN([C@@H](C)CO)C(=O)c2cccc(NC(=O)c3nc4ccccc4s3)c2O[C@@H]1CN(C)Cc1ccc(C(=O)Nc2ccccc2N)cc1 | 0 | . | 93 | -91*
C[C@H]1CN([C@@H](C)CO)C(=O)c2ccccc2-c2ccccc2CO[C@@H]1CN(C)Cc1ccc(Cl)c(Cl)c1 | 2 | . | . | -85*
C[C@@H]1CN([C@@H](C)CO)C(=O)c2cc(NC(=O)c3ccccc3)ccc2O[C@@H](C)CCCCO[C@@H]1CN(C)S(=O)(=O)c1ccc(F)cc1 | . | . | . | -81*
CC(C)CC#Cc1ccc2c(c1)O[C@@H](CN(C)C(=O)NC(C)C)[C@H](C)CN([C@H](C)CO)S2(=O)=O | -4 | 6 | 51 | -15
O=C(CSc1nc2ccccc2[nH]1)Nc1ccc(Cl)cc1O | . | 0 | . | .
Cc1ccc(S(=O)(=O)N(C)C[C@H]2OCCCC[C@H](C)Oc3ccc(NC(=O)c4ccccc4)cc3C(=O)N([C@@H](C)CO)C[C@H]2C)cc1 | 0 | . | -40 | -86*
C[C@@H]1CN([C@@H](C)CO)C(=O)c2cc(NC(=O)c3ccccc3)ccc2O[C@@H](C)CCCCO[C@H]1CN(C)Cc1ccc(C(F)(F)F)cc1 | -1 | -1 | 69 | -84*
CNC(=O)CN(c1cccc(Cl)c1Cl)S(=O)(=O)c1ccc(C)cc1 | . | 0 | . | .
CN1c2ccc(C3=CCCCC3)cc2[C@H]2[C@H](CCN2C(=O)C2CC2)[C@@H]1CO | . | . | . | -89*
C[C@@H]1CCCCO[C@@H](CN(C)Cc2ccc(C(=O)Nc3ccccc3N)cc2)[C@@H](C)CN([C@H](C)CO)C(=O)c2cc(NC(=O)c3ccccc3)ccc2O1 | -1 | 0 | . | -84*
CO[C@@]12[C@@H]3NC3CN1C1=C(C(=O)C(N)=C(C)C1=O)[C@@H]2COC(N)=O (stereo not given in full) | . | 0 | . | .
C[C@@H]1CN([C@@H](C)CO)C(=O)c2cccc(NC(=O)c3ccc(-c4nccs4)cc3)c2O[C@H]1CN(C)Cc1ccc(C(=O)Nc2ccccc2N)cc1 | -1 | . | 82 | -93*
COc1ccc(NC(=O)C(C)N(c2cc(C)cc(C)c2)S(C)(=O)=O)c(OC)c1 (stereo not given) | . | 0 | . | .
